From PubChem
PKD1 inh: PKD1 (human) kinase inhibition | Q15139 | PKD1 kinase fluorescence polarization assay | inhibition, % (no concentration beside the values) | 200,000 compounds, 0.056% hits | AID 797; in the data active means inhibition above about 50%
Target sequence (Q15139 whole entry, looked up): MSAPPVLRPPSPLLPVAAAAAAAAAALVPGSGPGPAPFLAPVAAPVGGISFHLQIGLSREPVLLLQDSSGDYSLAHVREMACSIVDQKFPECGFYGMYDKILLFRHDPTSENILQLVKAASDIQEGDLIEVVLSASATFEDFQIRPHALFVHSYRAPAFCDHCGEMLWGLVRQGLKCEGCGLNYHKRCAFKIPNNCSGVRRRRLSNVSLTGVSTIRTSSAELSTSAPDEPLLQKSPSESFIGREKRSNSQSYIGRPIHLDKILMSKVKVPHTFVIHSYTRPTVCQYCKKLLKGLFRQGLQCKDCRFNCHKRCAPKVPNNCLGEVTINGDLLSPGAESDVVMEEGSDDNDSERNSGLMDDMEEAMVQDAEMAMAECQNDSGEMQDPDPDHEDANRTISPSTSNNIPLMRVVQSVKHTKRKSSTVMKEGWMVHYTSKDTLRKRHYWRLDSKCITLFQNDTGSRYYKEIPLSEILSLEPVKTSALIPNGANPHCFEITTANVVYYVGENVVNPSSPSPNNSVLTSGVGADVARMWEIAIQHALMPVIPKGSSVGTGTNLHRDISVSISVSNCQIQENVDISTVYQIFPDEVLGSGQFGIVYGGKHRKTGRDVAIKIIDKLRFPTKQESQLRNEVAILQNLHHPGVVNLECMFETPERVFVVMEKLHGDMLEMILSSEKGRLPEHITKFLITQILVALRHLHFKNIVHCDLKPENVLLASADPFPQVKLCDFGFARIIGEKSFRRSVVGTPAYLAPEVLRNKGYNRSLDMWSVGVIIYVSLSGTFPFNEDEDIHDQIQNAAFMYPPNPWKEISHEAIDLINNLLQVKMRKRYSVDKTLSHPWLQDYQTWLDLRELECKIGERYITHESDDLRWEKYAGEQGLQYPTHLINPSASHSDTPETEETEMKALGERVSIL
PPC-1+TRAIL kill: compounds killing PPC-1 cancer cells with TRAIL present (potentiator screen, no TRAIL-free arm) | cell killing (% activity), % at 4 µM or 5 µM | AID 1443 | 220,000 compounds, 0.41% hits | PPC-1 cells + TRAIL, ATPLite viability luminescence;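 active means cell killing above 50% in the first pass at 4 µM, then a duplicate retest at 5 µM averaging 50% or more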;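 further: plate controls were cells with TRAIL plus DMSO for no effect and medium-only wells lacking cells for full effect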
FLuc inhib CS: inhibits firefly luciferase, flagging false hits in luciferase inhibition screens; P08659; ATPLite firefly luciferase biochemical luminescence, 10 min; inhibition, % at 10 µM; 200,000 compounds, 1.5% hits; AID 1006;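 active means inhibition above about 50% when tested at 10 µM, limit read from the data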
Wee1 stabilizer: blocks degradation of human Wee1 kinase; P30291; HeLa Luc-Wee1K328M stability, luciferase luminescence; 100% = proteasome inhibitor MG132 effect; reporter increase, % at 5 µM; 220,000 compounds, 1.2% hits;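 active means activation above the mean of all tested compounds plus 3 SD, set per screening run, cut at about 8.8% in these data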;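 further: cells exposed to compound for 20 h before luminescence read; 0% = DMSO alone and 100% = MG132 at 30 µM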
C8 TRAIL sens: sensitizes caspase-8 expressing cells to TRAIL; 360,000 compounds, 1% hits; inhibition (viability loss, TRAIL sensitization), % at 10 µM; NB7+C8 cells + TRAIL, ATPlite viability luminescence;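 active means compounds causing at least 50% loss of cell viability in the single-dose screen, relative to plate controls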
FLuc act counter: firefly luciferase counter-screen for stimulation assays; P08659; ATPlite luciferase biochemical, luminescence, 10 min; 0 = ATP-free wells, 1 = DMSO control; activation factor at 10 µM; 200,000 tested, under 10 active;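 active means luciferase activation factor, scaled between plate controls, of at least 2 with compound at 10 µM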
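System: luciferase plus luciferin reagent, cell-free; medium: PBS as buffer for the ATP substrate; dosing: test compounds dosed from 2 mM stocks in 100% DMSO; timing: 10 min post-reagent at room temperature; measured by: luminescence measurement of luciferase light output; evaluation: luciferase activation, seen as luminescence increase over controls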
The depositor's hits bear a star; nt = not tested or not shown. Hits are enriched below; roughly 2.2% of the tested compounds scored in any of these assays.

SMILES	PKD1 inh	PPC-1+TRAIL kill	FLuc inhib CS	Wee1 stabilizer	C8 TRAIL sens	FLuc act counter
O=C(/C=C/c1ccco1)Nc1cccc(C(=O)Nc2ccccc2C(=O)O)c1	nt	5	nt	11*	-9	nt
CCn1nnc(NC(=O)c2sc3ccccc3c2Cl)n1	-7	50	67*	-2	34	0.3
Cc1ccc(-c2cn3cccnc3n2)cc1	-1	37	66*	3	34	0.3
O=C(CCCc1ccccc1)Nc1nccs1	nt	nt	nt	nt	-10	nt
Cc1[nH]n(-c2nc(-c3ccc(Cl)cc3)cs2)c(=O)c1N=Nc1ccc(O)cc1	-2	0	8	-1	80*	0.9
C#CCSc1nnc(-c2cc3c(C(F)(F)F)nn(C)c3s2)n1C	-16	-6	0	6	89*	1
Cc1ccc(Nc2nc(NCc3ccco3)c3ccccc3n2)cc1	-8	20	6	2	71*	0.9
COc1ccc(C[C@H](N)C(=O)N[C@H]2[C@@H](O)[C@H](n3cnc4c(N(C)C)ncnc43)O[C@@H]2CO)cc1	nt	nt	nt	nt	92*	nt
COc1ccc(C(=O)NNC(=O)CCn2nnc(-c3ccc(Cl)cc3)n2)cc1OC	-3	-12	-6	-1	-6	1.1
CCCc1ccc2oc(C(=O)N(C)CCn3ccnc3C)c(C)c2c1	nt	nt	nt	nt	16	nt
O=C(O)CC(c1ccccc1)c1ccc2c(c1)OCO2 (stereo not given)	nt	nt	nt	nt	10	nt
CC(=O)Nc1nc(=O)c2ccccc2s1	3	2	1	7	-7	1
Cc1ccc(O)c(CN(C)Cc2cc(C)ccc2O)c1	nt	nt	nt	nt	21	nt
O=C(CCl)N(Cc1ccccc1)c1ccccc1	-7	12	0	3	96*	1
Fc1ccc(Nc2ccc3ccccc3n2)c(F)c1	5	28	70*	0	40	0.3
O=C(Nc1ccc(Nc2ccccc2)cc1)c1ccccc1F	nt	nt	nt	nt	5	nt
COCCN(C(=O)CNC(=O)c1cccs1)C(C(=O)NC1CCCC1)c1cccs1 (stereo not given)	-19	16	-9	9.8*	-15	1.1
O=C(c1ccc2c(=O)n3c(nc2c1)CCC3)N1CCN(S(=O)(=O)c2cccc(F)c2)CC1	nt	nt	nt	nt	-4	nt
COc1ccc(NC(=O)Nc2nc(C(N)CC(C)C)cs2)cc1 (stereo not given)	nt	nt	nt	nt	7	nt
Cc1ccc(NC(=O)CN2C(=O)NC3(CCc4ccccc43)C2=O)cc1S(=O)(=O)N1CCCCC1 (stereo not given)	nt	nt	nt	nt	-15	nt
O=C1/C(=C/c2ccco2)CCc2ccccc21	-1	9	61*	-3	23	0.4
COC(=O)C12OCC34C(CC5C(C)=C(O)C(=O)CC5(C)C3C(O)C1O)OC(=O)C(OC(=O)C=C(C)C)C24 (stereo not given)	nt	nt	nt	nt	65*	nt
CC(C)(C)c1ccc(-c2noc(CCC(=O)NCC3CCCO3)n2)cc1 (stereo not given)	-4	-1	64*	-1	50	0.4
COc1ccccc1/C=C/c1onc(C)c1S(=O)(=O)N1CCC(C(=O)NC2CCCCCC2)CC1	nt	nt	nt	nt	20	nt
Cc1cccc(NC(=O)CSc2nc(N)c(NC(=O)c3cccs3)c(=O)[nH]2)c1	-8	8	-5	9.3*	-8	1.1
SMILES	PKD1 inh	PPC-1+TRAIL kill	FLuc inhib CS	Wee1 stabilizer	C8 TRAIL sens	FLuc act counter
Cc1cc(NC(=O)/C=C/c2ccccc2Cl)n(-c2nc3ccccc3[nH]2)n1	-15	58*	76*	0	74*	0.2
Cc1ccnc(NC(=S)NC(=O)c2ccco2)c1	-2	27	61*	4	53*	0.4
CCOC(=O)N1CCC(Nc2c(OCC)c(=O)c2=O)CC1	12	52*	-5	-1	4	1.1
COc1cc2c(cc1OC)C(c1ccccc1)N(C(=O)CCl)CC2 (stereo not given)	3	11	-5	-3	86*	1.1
Fc1ccc(-c2ncc3ccccn23)cc1	1	20	4	1	0	1
CCn1ccc(C(=O)Oc2ccc(C(C)C)cc2)n1	4	20	62*	1	-22	0.4
C/C(=N\NC(=O)CNc1cccc(Cl)c1C)C1CC1	-4	-13	-4	1	4	1
O=C(COC(=O)/C=C/c1cccc(F)c1)NC(=O)NC1CCCC1	nt	nt	nt	nt	-3	nt
Cc1ccc(C2CC2c2n[nH]c(=S)n2-c2cccc(C)c2)cc1 (stereo not given)	0	11	1	1	15	1
Fc1ccccc1CSc1nc2ccccc2[nH]1	-2	39	51*	1	25	0.5
O=C(COC(=O)c1ccccc1[N+](=O)[O-])c1ccc(C2CCCCC2)cc1	-5	25	80*	0	4	0.2
CN(C)C(=O)c1ccc(N=Nc2c(O)c3ccccc3[nH]c2=O)cc1	nt	nt	nt	nt	76*	nt
CC(Sc1ccccc1)C(=O)NN=C1CCCCCC1 (stereo not given)	-3	-4	-4	-3	-4	1
CCC1CN(C(=O)N2CCC(C(=O)NCCc3ccccc3)CC2)c2ccccc2O1 (stereo not given)	nt	nt	nt	nt	-6	nt
ClCc1csc(-c2ccc(Cl)cc2)n1	4	9	0	-1	0	1
CCOC(=O)C1=C(C)N(c2ccccc2)C(=O)/C1=C\c1ccco1	-6	16	2	1	-20	1
COc1ccccc1C(=O)NCCC(=O)Nc1nc2ccccc2[nH]1	nt	nt	nt	nt	-6	nt
Cn1cc([N+](=O)[O-])c(C(=O)Nc2ccc(-c3nc4ccccc4o3)cc2)n1	nt	36	nt	0	8	nt
COc1ccc(NC(=O)C[C@H]2C(=O)N(C3CCCCC3)C[C@@H]2c2ccc(OC)cc2)cc1	nt	nt	nt	nt	-9	nt
CSc1ccc(/C=N/Nc2cccc(C(=O)O)c2)cc1	2	-25	57*	4	9	0.4
Cc1ccc2nc(-c3ccc(NC(=O)C(C)Sc4nncs4)cc3)sc2c1 (stereo not given)	nt	nt	nt	nt	52*	nt
COc1cc(SC)ccc1C(=O)Nc1ccccc1	-8	28	-3	1	14	1
Cc1cc(/N=C/N(C)C)on1	-4	18	-2	-1	-15	1
COc1ccc(C(=O)NCCN(C)C)c2nc3ccccc3cc12	nt	nt	nt	nt	51*	nt
CC1CCCC(C)N1CCCNC(=O)C1CCCN(S(=O)(=O)N2CCCCC2)C1 (stereo not given)	nt	nt	nt	nt	-7	nt
N#Cc1c(/N=C/c2ccco2)sc2c1CCCCC2	6	7	94*	0	3	0.1
CCN(CC)C(=O)CSc1nc2ccc(NC(=O)CSc3nnc(COc4ccccc4C)n3C)cc2s1	-6	4	-4	-2	7	1
Cc1cc(Br)ccc1OCCCCNCCO	4	-4	-3	0	53*	1
COc1cc(OC)nc(/N=C/N(C)C)n1	-3	5	-4	33*	-13	1
